Laboratory results as given in ChEMBL document CHEMBL4619802, “Discovery and Characterization of Pure RhlR Antagonists against Pseudomonas aeruginosa Infections” (J Med Chem, 2020).
Calls of active or inactive are those of the source. The calls are words filed in the database; no cut-off is given here.

Tests used:
[1] = biological target: T1, HTH-type quorum-sensing regulator RhlR (Pseudomonas aeruginosa (strain ATCC 15692 / PAO1 / 1C / PRS 101 / LMG12228)) (UniProt P54292); assay: Agonist activity at Pseudomonas aeruginosa RhlR expressed in Escherichia coli DH5alpha assessed as relative protein activity at 1000 uM incubated for 1.5 hrs by luminescence reporter gene assay relative to control
T1 sequence (whole entry): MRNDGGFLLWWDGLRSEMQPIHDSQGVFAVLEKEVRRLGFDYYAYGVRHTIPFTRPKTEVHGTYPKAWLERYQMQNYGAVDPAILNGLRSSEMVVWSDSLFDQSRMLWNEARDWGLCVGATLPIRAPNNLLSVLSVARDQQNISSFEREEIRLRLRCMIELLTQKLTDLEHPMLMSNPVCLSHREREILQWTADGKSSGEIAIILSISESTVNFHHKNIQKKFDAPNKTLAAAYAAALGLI

[2] = tested on: Pseudomonas aeruginosa; assay: Antibacterial activity against Pseudomonas aeruginosa assessed as bacterial growth at 100 uM incubated for 24 hrs relative to control; format: functional
Summary of the method: (§1)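 P. aeruginosa overnight culture (OD595 1.0) diluted 1:20 in AB medium (pH 7.5, 1% glucose, casamino acids, arginine) with compound, in borosilicate bottles, 37 °C for 24 h without shaking. Growth taken as OD595 of the suspended culture. Attached cells washed twice with PBS, stained with 0.1% crystal violet for 10 min, dye eluted in ethanol and read at 545 nm.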

[3] = biological target: T1, HTH-type quorum-sensing regulator RhlR (Pseudomonas aeruginosa (strain ATCC 15692 / PAO1 / 1C / PRS 101 / LMG12228)); assay: Modulation of RhlR in Pseudomonas aeruginosa assessed as biofilm formation at 100 uM incubated for 24 hrs under static condition by crystal violet staining based assay relative to control
[4] = biological target: T1, HTH-type quorum-sensing regulator RhlR (Pseudomonas aeruginosa (strain ATCC 15692 / PAO1 / 1C / PRS 101 / LMG12228)); assay: Agonist activity at Pseudomonas aeruginosa RhlR expressed in Escherichia coli DH5alpha assessed as relative protein activity at 100 uM incubated for 1.5 hrs by luminescence reporter gene assay relative to control
[5] = tested on: Pseudomonas aeruginosa; assay: Antibacterial activity against Pseudomonas aeruginosa assessed as bacterial growth at 10 uM incubated for 24 hrs relative to control; format: functional; summary of the method: as §1
[6] = biological target: T1, HTH-type quorum-sensing regulator RhlR (Pseudomonas aeruginosa (strain ATCC 15692 / PAO1 / 1C / PRS 101 / LMG12228)); assay: Antagonist activity at RhlR in Pseudomonas aeruginosa assessed as rhamnolipid production at 10 uM incubated for 24 hrs by Orcinol staining based assay relative to control; design: scale not given: the % may be the effect or the level left
[7] = biological target: T1, HTH-type quorum-sensing regulator RhlR (Pseudomonas aeruginosa (strain ATCC 15692 / PAO1 / 1C / PRS 101 / LMG12228)); assay: Antagonist activity at Pseudomonas aeruginosa RhlR expressed in Escherichia coli DH5alpha assessed as relative protein activity at 10 uM incubated for 1.5 hrs in presence of N-butyryl-L-homoserine lactone by luminescence reporter gene assay relative to control; design: scale not given: the % may be the effect or the level left
Summary of the method: (§2)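 E. coli DH5α sdiA mutant carrying RhlR and rhlA::lacZ plasmids, at OD595 0.3 in LB. Compound given with BHL (10 µM per footnote) and 0.4% arabinose, 37 °C for 1.5 h.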

[8] = biological target: T1, HTH-type quorum-sensing regulator RhlR (Pseudomonas aeruginosa (strain ATCC 15692 / PAO1 / 1C / PRS 101 / LMG12228)); assay: Modulation of RhlR in Pseudomonas aeruginosa assessed as biofilm formation at 10 uM incubated for 24 hrs under static condition by crystal violet staining based assay relative to control
[9] = biological target: T1, HTH-type quorum-sensing regulator RhlR (Pseudomonas aeruginosa (strain ATCC 15692 / PAO1 / 1C / PRS 101 / LMG12228)); assay: Antagonist activity at RhlR in Pseudomonas aeruginosa assessed as rhamnolipid production at 100 uM incubated for 24 hrs by Orcinol staining based assay relative to control; design: scale not given: the % may be the effect or the level left
[10] = biological target: T1, HTH-type quorum-sensing regulator RhlR (Pseudomonas aeruginosa (strain ATCC 15692 / PAO1 / 1C / PRS 101 / LMG12228)); assay: Antagonist activity at Pseudomonas aeruginosa RhlR expressed in Escherichia coli DH5alpha assessed as relative protein activity at 100 uM incubated for 1.5 hrs in presence of N-butyryl-L-homoserine lactone by luminescence reporter gene assay relative to control; design: scale not given: the % may be the effect or the level left; summary of the method: as §2

Activity [4] | Activity [10] | SMILES | also measured
3% | 32% | CCCC(O)C#Cc1ccc(F)c(F)c1 (racemic) | Activity [1]: 5%; Activity [2]: 104%; Activity [3]: 60%; Activity [5]: 100%; Activity [6]: 73%; Activity [7]: 45%; Activity [8]: 73%; Activity [9]: 49%
2% | 69% | CCCC(O)CC(=O)CCc1ccc(Cl)cc1 (centres undefined) | –
1% | 79% | CCCC(O)CC(=O)CCc1ccc(F)c(OC)c1 (centres undefined) | –
1% | 33% | CCCC(O)CC(=O)/C=C/c1ccc(F)cc1 (centres undefined) | –
3% | 29% | CCCCCC(=O)C#Cc1ccc(O)c(OC)c1 | Activity [2]: inactive; Activity [8]: Active
2% | 41% | CCCCCC(=O)/C=C/c1ccc(O)c(OC)c1 | –
2% | 41% | CCCCCC(O)/C=C/c1ccc(O)c(OC)c1 (centres undefined) | –
1% | 49% | CCCC(O)CC(=O)CCc1ccc(F)c(F)c1 (centres undefined) | –
2% | 90% | CCCCCCCC(O)CC(=O)CCc1ccc(O)c(OC)c1 (centres undefined) | –
4% | 88% | CCCC(O)CC(=O)CCc1ccccc1 (centres undefined) | –
3% | 32% | CCCCCC(O)C#Cc1ccc(O)c(OC)c1 (racemic) | Activity [2]: inactive; Activity [8]: Active
4% | 93% | CCCC(O)CC(=O)/C=C/c1ccccc1 (centres undefined) | –
2% | 78% | CCCC(O)CC(=O)/C=C/c1cccc(O)c1 (centres undefined) | –
2% | 60% | CCCC(O)CC(=O)/C=C/c1ccc(O)c(F)c1 (centres undefined) | –
3% | 74% | CCCCCC(O)C#Cc1ccc(F)c(F)c1 (racemic) | –
2% | 36% | CCCCCCCCCC(O)CC(=O)CCc1ccc(O)c(OC)c1 (centres undefined) | Activity [2]: inactive; Activity [8]: Active
3% | 79% | CCCCCC(O)/C=C\c1ccc(O)c(OC)c1 (centres undefined) | –
4% | 55% | CCCCCC(=O)CCc1ccc(F)c(F)c1 | –
3% | 67% | CCCC[C@@H](O)C#Cc1ccc(F)c(F)c1 | –
1% | 55% | CCCC(O)CC(=O)/C=C/c1ccc(OC)cc1 (centres undefined) | Activity [2]: inactive; Activity [8]: Active
2% | 72% | CCCC(O)CC(=O)/C=C/c1ccc(C)c(C)c1 (centres undefined) | –

Activity [4] | Activity [10] | SMILES | also measured
4% | 71% | CCCCC(O)C#Cc1ccc(F)c(F)c1 (racemic) | –
2% | 90% | CCCC(O)CC(=O)CCc1cccc(OC)c1 (centres undefined) | –
3% | 85% | CCCC(O)CC(=O)CCc1cc(F)cc(OC)c1 (centres undefined) | –
3% | 27% | CCCCC[C@@H](O)C#Cc1ccc(O)c(OC)c1 | Activity [2]: inactive; Activity [8]: Active
2% | 94% | CCCC(O)CC(=O)/C=C/c1cccc(OC)c1 (centres undefined) | Activity [1]: 4%; Activity [2]: 95%; Activity [3]: 73%; Activity [5]: 96%; Activity [6]: 91%; Activity [7]: 89%; Activity [8]: 88%; Activity [9]: 83%
1% | 64% | CCCC(O)CC(=O)/C=C/c1ccc(Cl)cc1 (centres undefined) | –
1% | 98% | CCCC(O)CC(=O)CCc1ccc(O)c(OCC)c1 (centres undefined) | –
3% | 43% | CCCC(O)CC(=O)/C=C/c1ccc(O)c(O)c1 (centres undefined) | Activity [1]: 5%; Activity [2]: 104%; Activity [3]: 72%; Activity [5]: 99%; Activity [6]: 56%; Activity [7]: 60%; Activity [8]: 84%; Activity [9]: 50%
2% | 47% | CCCC(O)CC(=O)CCc1ccc(O)c(O)c1 (centres undefined) | –
3% | 25% | CCC[C@@H](O)C#Cc1ccc(F)c(F)c1 | Activity [1]: 5%; Activity [2]: 102%; Activity [3]: 60%; Activity [5]: 98%; Activity [6]: 60%; Activity [7]: 45%; Activity [8]: 74%; Activity [9]: 48%
4% | 16% | CCCCC(=O)C#Cc1ccc(F)c(F)c1 | Activity [1]: 6%; Activity [2]: 89%; Activity [3]: 55%; Activity [5]: 100%; Activity [6]: 59%; Activity [7]: 29%; Activity [8]: 75%; Activity [9]: 49%
4% | 67% | CCCCC[C@H](O)C#Cc1ccc(F)c(F)c1 | –
3% | 83% | CCCCCCC(O)CC(=O)CCc1ccc(O)c(OC)c1 (centres undefined) | –
4% | 51% | CCCCCC(=O)/C=C/c1ccc(F)c(F)c1 | Activity [1]: 3%; Activity [2]: 103%; Activity [3]: 61%; Activity [5]: 103%; Activity [6]: 64%; Activity [7]: 53%; Activity [8]: 80%; Activity [9]: 62%
5% | 61% | CCCCCC(O)CCc1ccc(F)c(F)c1 (centres undefined) | –
2% | 65% | CCCC(O)CC(=O)/C=C/c1ccc(C)cc1 (centres undefined) | –
3% | 38% | CCC[C@H](O)C#Cc1ccc(F)c(F)c1 | Activity [1]: 5%; Activity [2]: 99%; Activity [3]: 64%; Activity [5]: 98%; Activity [6]: 59%; Activity [7]: 59%; Activity [8]: 79%; Activity [9]: 52%
5% | 55% | CCCCCC(O)/C=C/c1ccc(F)c(F)c1 (centres undefined) | –
2% | 71% | CCCC(O)CC(=O)CCc1ccc(OC)cc1 (centres undefined) | –
2% | 53% | CCCC(O)CC(=O)/C=C/c1ccc(N(C)C)cc1 (centres undefined) | –
3% | 74% | CCCC(O)CC(=O)/C=C/c1cc(F)cc(OC)c1 (centres undefined) | –

Activity [4] | Activity [10] | SMILES | also measured
3% | 64% | CCCC(O)CC(=O)CCc1ccc(O)cc1 (centres undefined) | –
3% | 82% | CCCC(O)CC(=O)CCc1ccc(C)c(C)c1 (centres undefined) | –
1% | 94% | CCCC(O)CC(=O)CCc1ccc(OC)c(OC)c1 (centres undefined) | –
1% | 91% | CCCC(O)CC(=O)/C=C/c1ccc(O)c(OCC)c1 (centres undefined) | –
2% | 45% | CCCCCC(O)CCc1ccc(O)c(OC)c1 (centres undefined) | –
2% | 51% | CCCC(O)CC(=O)CCc1ccc(F)cc1 (centres undefined) | –
2% | 64% | CCCC[C@H](O)C#Cc1ccc(F)c(F)c1 | –
2% | 41% | CCCCCCCCC(O)CC(=O)CCc1ccc(O)c(OC)c1 (centres undefined) | Activity [2]: inactive; Activity [8]: Active
2% | 49% | CCCCCC(=O)CCc1ccc(O)c(OC)c1 | –
2% | 20% | CCCC(O)CC(=O)/C=C/c1ccc(F)c(F)c1 (centres undefined) | Activity [1]: 5%; Activity [2]: 105%; Activity [3]: 53%; Activity [5]: 101%; Activity [6]: 63%; Activity [7]: 60%; Activity [8]: 72%; Activity [9]: 50%
1% | 51% | CCCC(O)CC(=O)/C=C/c1ccc(O)cc1 (centres undefined) | Activity [2]: inactive; Activity [8]: Active
2% | 81% | CCCC(O)CC(=O)CCc1cccc(O)c1 (centres undefined) | –
2% | 62% | CCCCC(O)CC(=O)CCc1ccc(O)c(OC)c1 (centres undefined) | –
1% | 74% | CCCC(O)CC(=O)CCc1ccc(N(C)C)cc1 (centres undefined) | –
1% | 43% | CCCC(O)CC(=O)/C=C/c1ccc(F)c(OC)c1 (centres undefined) | –
1% | 73% | CCCC(O)CC(=O)CCc1ccc(O)c(F)c1 (centres undefined) | –
1% | 69% | CCCC(O)CC(=O)/C=C/c1ccc(OC)c(OC)c1 (centres undefined) | –
3% | 72% | CCCCC[C@@H](O)C#Cc1ccc(F)c(F)c1 | –
3% | 34% | CCCCC[C@H](O)C#Cc1ccc(O)c(OC)c1 | Activity [2]: inactive; Activity [8]: Active
1% | 76% | CCCC(O)CC(=O)CCc1ccc(C)cc1 (centres undefined) | –
